What is called LC50 is the concentration that kills 50% of the test population.

SMILES strings stand for the structures. Active and inactive are the calls of the source. The rule behind the calls is not given here.

Drawing on ChEMBL document CHEMBL1781943, “Molluscicidal metabolites from an assemblage of Palmyra Atoll cyanobacteria” (J Nat Prod, 2011), this text covers LC50 and Activity for two compounds.

For one series, the system named is Biomphalaria glabrata. Briefly: Molluscicidal activity against Biomphalaria glabrata assessed as mortality after 24 hrs. The class given is functional. In a few lines: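 Test organism: the snail Biomphalaria glabrata. Pure compound was made up as a 20 mg/mL stock in EtOH, and an aliquot of this stock was diluted with distilled water to give the snail exposure solution. Snails were scored for death, and LC50 values were reported.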

The test system of another series is Staphylococcus aureus. Briefly: Antibacterial activity against methicillin-resistant Staphylococcus aureus. The class given is functional, organism-based.
In the next series the test system is NCI-H460. As to the kind of experiment: Cytotoxicity against human H460 cells up to 100 uM. The class given is cell-based.
A short description of series [1]: Cytotoxicity against mouse Neuro2a cells up to 100 uM. Format: cell-based. The conditions noted are these: n2a.
The subject of a further series is Candida albicans. Briefly: Antifungal activity against Candida albicans. Format: functional, organism-based.

With `COC(/C=C/CO)=C/C(=O)N1C(=O)C=C[C@@H]1C` [PALMYRROLINONE], the LC50 with Biomphalaria glabrata was determined as 6 µM. The outcome in the series on Staphylococcus aureus and in the series on Candida albicans was inactive. Also, the Activity result (in the series on NCI-H460; in series [1]) was “Non-toxic” in each case.
`COC1=CC(=O)S[C@@H](CO)C1` [THIOPALMYRONE]: the LC50 in the series on Biomphalaria glabrata worked out at 8.3 µM. For the same compound, the result with Staphylococcus aureus and in the series with Candida albicans was inactive. For the same compound, the Activity result (in the series with NCI-H460; in series [1]) was “Non-toxic” throughout.
